Among the data in the array DNA melting data of Ke et al. (doi:10.1101/2024.01.08.574731) are folding enthalpy and Tm values, retold here.

The nature of series [1]: folding enthalpy; higher = less favourable; fluorescence melt of hairpins on a sequencing array, two-state fit. To be noted: sodium 0.088 M. The procedure, abridged: (§1)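 Bootstrapped two-state fits yielded melting temperature and folding enthalpy for library hairpins. Cy3 fluorescence, with annealed Cy3 and quencher oligos, was imaged on a sequenced MiSeq flow cell in 50 mM Na-HEPES pH 8.0, 25 mM NaCl in 2.5 °C steps up to 60 °C, and normalised to pre-quench Cy3 and to control constructs. Four replicates were combined by inverse variance, and fitted temperatures were raised by 9.35 °C to match UV melts.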

A short description of series [2]: melting temperature; fluorescence melt of hairpins on a sequencing array, two-state fit, raised by 9.35 °C to match UV melts. To be noted: sodium 0.088 M. The method, boiled down:
as §1

Regarding TGAGAGAAATCTCA (((((....))))), the folding enthalpy in series [1] is -9.57 kcal/mol. Also, the Tm in series [2] was 28.2 °C.
The like results for CGCCTCGGAAACGACGCG (((.(((....))).))) were, in that order, -33.9 kcal/mol and 45.7 °C.
Take GATCTATCTTTAGATC ((((((....)))))): the folding enthalpy in series [1] is -24.1 kcal/mol. Further, the Tm in series [2] was 43.1 °C.
The like results for GCGAGGCGAAAGCGTAGC ((.(.((....)).).)) were, in that order, -15.4 kcal/mol and 51 °C.
Taken in the same sequence, the figures for GCCCTGCGAAAGCATCGC ((..(((....)))..)) were -7.06 kcal/mol and 33.6 °C.
Regarding TCTACGAAAGTAGA (((((....))))), the folding enthalpy in series [1] was -16.4 kcal/mol. The Tm in series [2] stood at 47.8 °C.
With GATCAAAATTTGATC ((((((...)))))), the folding enthalpy in series [1] is -26.4 kcal/mol. Further, in series [2], the Tm came to 39.3 °C.
Taken in the same sequence, the figures for GCTTAGCGAAAGCTGGGC ((..(((....)))..)) were -20.1 kcal/mol and 51.8 °C.
The like results for GCAGGCGGAAACACCTGC (((((.(....).))))) were, in that order, -48.9 kcal/mol and 54.1 °C.
The like results for GATCCTATCAGGATC ((((((...)))))) were, in that order, -35.7 kcal/mol and 57.2 °C.
Take GTCAAGACGAAAGTCGAC (((..(((....)))))): the folding enthalpy in series [1] is -13.7 kcal/mol. Moreover, the Tm in series [2] came to 43.9 °C.
Take GTGTTCGAAAGAATACAC ((((((....)))..))): the folding enthalpy in series [1] was -22.9 kcal/mol. Further, in series [2], the Tm amounted to 42.6 °C.
The like results for GGGCCCGGAAACGGGCTC (.(((((....))))).) were, in that order, -12.2 kcal/mol and 68 °C.
Consider GTGATTCGAAAGAAACAC (((.(((....))).))), for which, in series [1], the folding enthalpy is -30 kcal/mol. Also, the Tm in series [2] is 46.5 °C.
Consider GAGCGACGAAAGTCTCTC (((.(((....))).))), for which the folding enthalpy in series [1] is -29.5 kcal/mol. In addition, the Tm in series [2] stood at 46 °C.
The like results for GGCGTCACGAAAGTGGCC (((..(((....)))))) were, in that order, -15.2 kcal/mol and 50.3 °C.
Taken in the same sequence, the figures for GGCAGTGGAAACACTACC ((.((((....)))).)) were -29.7 kcal/mol and 43.4 °C.
Turning to GCTTTGCGAAAGCACCGC ((..(((....)))..)), in series [1], the folding enthalpy was -12.4 kcal/mol. The Tm in series [2] is 39.2 °C.
The like results for GCGTTCGGAAACGAGCGC (((.(((....))).))) were, in that order, -33.6 kcal/mol and 66 °C.
Consider GACCCCGAAAGGGCCGTC ((((((....)))..))), for which the folding enthalpy in series [1] was -14 kcal/mol. Moreover, in series [2], the Tm worked out at 35.7 °C.
Taken in the same sequence, the figures for GAGCGCCGAAAGGCCTC (((.(((....)))))) were -14.6 kcal/mol and 59.8 °C.
Taken in the same sequence, the figures for GATCTAAAGTAGATC ((((((...)))))) were -22.2 kcal/mol and 37.1 °C.
On to GATCACAGGCGTGATC ((((((....)))))), for which, in series [1], the folding enthalpy was -36 kcal/mol. In addition, the Tm in series [2] stood at 57.3 °C.
With GATCCGTTCCCGGATC ((((((....)))))), the folding enthalpy in series [1] is -43.4 kcal/mol. Besides, in series [2], the Tm was 55.7 °C.
Taken in the same sequence, the figures for GCTGTAGGAAACTATAGC (((.(((....))).))) were -28.3 kcal/mol and 43.7 °C.
As for GTGTCTCCGAAAGGACAC (((..(((....)))))), in series [1], the folding enthalpy is -25.1 kcal/mol. For the same sequence, in series [2], the Tm is 45.7 °C.
The like results for GACCTCCGAAAGGAGTC (((.(((....)))))) were, in that order, -15.3 kcal/mol and 49.2 °C.
The like results for GCCCAGCGAAAGCAGCGC ((.(.((....)).).)) were, in that order, -13.9 kcal/mol and 46.5 °C.
Turning to GCCCGGCGAAAGCTAGGC (((..((....))..))), in series [1], the folding enthalpy was -21.5 kcal/mol. Moreover, the Tm in series [2] was found to be 56.7 °C.
Taken in the same sequence, the figures for GTGTCCGGAAACGAACAC ((((.((....)).)))) were -32.5 kcal/mol and 45.4 °C.
The like results for GATCCCTCATGGGATC ((((((....)))))) were, in that order, -37 kcal/mol and 62.6 °C.
The like results for GGATCCCCGAAAGGGTCC (((..(((....)))))) were, in that order, -19.8 kcal/mol and 45.3 °C.
On to GTAGCGCGAAAGCGATAC (((.(((....))).))), for which the folding enthalpy in series [1] was -24.1 kcal/mol. Moreover, the Tm in series [2] was 68 °C.
The like results for GTCGCCGAAAGGCGGGAC ((((((....)))..))) were, in that order, -6.81 kcal/mol and 41 °C.
With GCGTCATTACGC ((((....)))), the folding enthalpy in series [1] was -22.9 kcal/mol. The Tm in series [2] stood at 55 °C.
Taken in the same sequence, the figures for GATCTTGCTCAAGATC ((((((....)))))) were -39.4 kcal/mol and 48.3 °C.
The like results for GGCGGGTCGAAAGACGCC (((..(((....)))))) were, in that order, -24.8 kcal/mol and 58 °C.
Taken in the same sequence, the figures for GGGAAACCGAAAGGTCCC (((..(((....)))))) were -19.7 kcal/mol and 46.6 °C.
On to GACAACGGAAACATTGTC (((((.(....).))))), for which, in series [1], the folding enthalpy is -26.3 kcal/mol. In addition, the Tm in series [2] was found to be 34.6 °C.
The like results for GCTGCGCGAAAGCGACGC ((..(((....)))..)) were, in that order, -19.4 kcal/mol and 56 °C.
In the case of GTCAGTCCGAAAGGAGAC (((..(((....)))))), in series [1], the folding enthalpy was -15.6 kcal/mol. For the same sequence, the Tm in series [2] came out at 33.2 °C.
The like results for GTGGTTCGAAAGAATCAC (((.(((....))).))) were, in that order, -47.5 kcal/mol and 53.7 °C.
For the sequence GCGTCGAACGC ((((...)))), in series [1], the folding enthalpy was -18.2 kcal/mol. The Tm in series [2] was 50.3 °C.
Turning to GTCAGACGAAAGTCAGAC (((.(((....))).))), the folding enthalpy in series [1] is -31.5 kcal/mol. Besides, the Tm in series [2] amounted to 53.6 °C.
As to GCTTTACCGAAAGGTAGC (((..(((....)))))), the folding enthalpy in series [1] is -13 kcal/mol. Also, the Tm in series [2] amounted to 37.7 °C.
For the sequence GCGTCAGACGC ((((...)))), the folding enthalpy in series [1] is -22.7 kcal/mol. For the same sequence, in series [2], the Tm stood at 52.3 °C.
Taken in the same sequence, the figures for GTTCCGGGAAACCGAAAC (((.(((....))).))) were -25 kcal/mol and 38.5 °C.
Taken in the same sequence, the figures for GATGGCGAAAGCCAGATC ((((((....)))..))) were -15.7 kcal/mol and 50 °C.
Consider GTACAACGAAAGTTTTAC (((.(((....))).))), for which the folding enthalpy in series [1] is -18.6 kcal/mol. Also, in series [2], the Tm amounted to 36.7 °C.
The like results for GCCAACCGAAAGGTCGGC (((.(((....))).))) were, in that order, -40.2 kcal/mol and 59.4 °C.
The like results for GGAGCCCGAAAGGGTCC (((.(((....)))))) were, in that order, -18.9 kcal/mol and 59.9 °C.
Turning to GCTAGCGGAAACGCTAAC (.(((((....))))).), the folding enthalpy in series [1] was -12.7 kcal/mol. The Tm in series [2] was 40 °C.
Taken in the same sequence, the figures for GCGACGCCTCGC ((((....)))) were -16.9 kcal/mol and 50.1 °C.
The like results for GCACATGGAAACGTGTGC (((((.(....).))))) were, in that order, -45.2 kcal/mol and 55.5 °C.
For the sequence GAGGGCGAAAGCCTGCTC ((((((....)))..))), in series [1], the folding enthalpy was -12.4 kcal/mol. In series [2], the Tm stood at 42.5 °C.
As for GTTCTCGAAAGAGAAC ((((((....)))))), the folding enthalpy in series [1] was -35.2 kcal/mol. In addition, in series [2], the Tm was determined as 61 °C.
Taken in the same sequence, the figures for GGCAGGGGAAACCCTACC ((.((((....)))).)) were -26.6 kcal/mol and 43.7 °C.
GATCTCGGCAGAGATC ((((((....)))))): in series [1], the folding enthalpy was -42 kcal/mol. For the same sequence, the Tm in series [2] was found to be 68.1 °C.
Taken in the same sequence, the figures for GAGGAGGGAAACCCCCTC ((((.((....)).)))) were -26 kcal/mol and 46.5 °C.
With GATAACCGAAAGGTCATC (((.(((....))).))), the folding enthalpy in series [1] is -21.3 kcal/mol. In addition, the Tm in series [2] stood at 37.2 °C.
The like results for CGTGGGAAACCACG (((((....))))) were, in that order, -34.5 kcal/mol and 58 °C.
The like results for GATCGGTGGACCGATC ((((((....)))))) were, in that order, -31.7 kcal/mol and 57.2 °C.
The like results for GCGTTGGGAAACCGACGC ((((.((....)).)))) were, in that order, -40.3 kcal/mol and 64 °C.
In the case of GATCACTCGGGTGATC ((((((....)))))), the folding enthalpy in series [1] is -37.4 kcal/mol. Also, the Tm in series [2] was found to be 57.6 °C.
The like results for GAGCACCGAAAGGTCCTC (((.(((....))).))) were, in that order, -22.2 kcal/mol and 40.8 °C.
For GATCGGCGGTCCGATC ((((((....)))))), in series [1], the folding enthalpy is -43.3 kcal/mol. Further, the Tm in series [2] was 55.5 °C.
Consider GAGCGCGGAAACGCACTC (((.(((....))).))), for which the folding enthalpy in series [1] was -24.2 kcal/mol. Moreover, the Tm in series [2] amounted to 59 °C.
Taken in the same sequence, the figures for GCACAGCGAAAGCGTTGC (((..((....))..))) were -15.5 kcal/mol and 48.2 °C.
Taken in the same sequence, the figures for GATCGGGAGACCGATC ((((((....)))))) were -32.6 kcal/mol and 63.8 °C.
Taken in the same sequence, the figures for GATCATTTAGATGATC ((((((....)))))) were -37.4 kcal/mol and 47.6 °C.
Consider GATCATCAGCATGATC ((((((....)))))), for which, in series [1], the folding enthalpy is -22.3 kcal/mol. Besides, in series [2], the Tm was 45 °C.
Taken in the same sequence, the figures for GAATACGAAAGTATGTTC ((((((....)))..))) were -14.2 kcal/mol and 32.3 °C.
Taken in the same sequence, the figures for GTCGTAGGAAACTACGAC (((((((....))))))) were -43.6 kcal/mol and 63.3 °C.
Taken in the same sequence, the figures for GTGTCTGGAAACAGATGC (..((((....))))..) were -20.7 kcal/mol and 40.2 °C.
